{"source": "ChEMBL document CHEMBL1125339", "about": "“Copyrine alkaloids: synthesis, spectroscopic characterization, and antimycotic/antimycobacterial activity of A- and B-ring-functionalized sampangines” (1992)", "key": {"Aspergillus fumigatus": {"test_system": "Aspergillus fumigatus", "test": "In vitro antifungal activity against Aspergillus fumigatus ATCC 26934.", "format": "functional", "how_it_was_run": "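Inoculum is a surface-growth suspension from agar slants in sterile water. Compounds active in the agar-well diffusion screen (1 mg/mL, zone >4 mm) are tested by 2-fold serial dilution in Sabouraud dextrose broth. 10 μL loop inoculum, 30 °C, read at 48 and 72 h. MIC is the lowest growth-inhibiting concentration. Amphotericin B is the control. Replicate evaluations.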"}, "Candida albicans": {"test_system": "Candida albicans", "test": "In vitro antifungal activity against Candida albicans B311.", "format": "functional", "how_it_was_run": "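Cells grown 24 h at 37 °C in Sabouraud dextrose broth, centrifuged, washed and resuspended in 0.9% saline at 10^6 CFU/mL (hemacytometer). MIC by 2-fold serial dilution in yeast nitrogen broth with a 10 μL loop inoculum. Incubation at 37 °C, read at 24 and 48 h. MIC is the lowest inhibitory concentration. Amphotericin B is the control. Replicate evaluations.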"}, "Cryptococcus neoformans": {"test_system": "Cryptococcus neoformans", "test": "In vitro antifungal activity against Cryptococcus neoformans ATCC 32264."}, "[1]": {"test_system": "Mycobacterium intracellulare", "test": "In vitro anti-mycobacterial activity against Mycobacterium intracellular ATCC 23068.", "format": "functional", "how_it_was_run": "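Organism grown on Lowenstein-Jensen medium for 48 h at 37 °C. Active compounds from the agar-well screen (1 mg/mL, zone >4 mm) go to 2-fold serial broth dilution in Mueller-Hinton broth. 10 μL loop inoculum per tube, 37 °C for 72 h. MIC is the lowest concentration inhibiting growth. Rifampin is the positive control. Replicate evaluations.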"}}}
{"smiles": "C[C@@H]1[C@H](O)[C@@H](C)/C=C/C=C/C=C/C=C/C=C/C=C/C=C/[C@H](O[C@@H]2O[C@H](C)[C@@H](O)[C@H](N)[C@@H]2O)C[C@@H]2O[C@](O)(C[C@@H](O)C[C@@H](O)[C@H](O)CC[C@@H](O)C[C@@H](O)CC(=O)O[C@H]1C)C[C@H](O)[C@H]2C(=O)O", "note": "[AMPHOTERICIN B]", "values": [{"measurement": "MIC", "setting": "Aspergillus fumigatus", "value": 0.39, "unit": "µg/mL"}, {"measurement": "MIC", "setting": "Candida albicans", "value": 0.78, "unit": "µg/mL"}, {"measurement": "MIC", "setting": "Cryptococcus neoformans", "value": 0.39, "unit": "µg/mL"}]}
{"smiles": "CO[C@H]1/C=C/O[C@@]2(C)Oc3c(C)c(O)c4c(O)c(c(/C=N/N5CCN(C)CC5)c(O)c4c3C2=O)NC(=O)/C(C)=C\\C=C\\[C@H](C)[C@H](O)[C@@H](C)[C@@H](O)[C@@H](C)[C@H](OC(C)=O)[C@@H]1C", "note": "[RIFAMPIN]", "values": [{"measurement": "MIC", "setting": "[1]", "value": 0.78, "unit": "µg/mL"}]}
{"smiles": "CCc1ccnc2c1C(=O)c1ccccc1C2=O", "values": [{"measurement": "MIC", "setting": "Candida albicans", "value": 100, "unit": "µg/mL"}, {"measurement": "MIC", "setting": "[1]", "value": 12.5, "unit": "µg/mL"}, {"measurement": "MIC", "setting": "Cryptococcus neoformans", "value": 3.12, "unit": "µg/mL"}]}
{"smiles": "[N-]=[N+]=Nc1cnc2c3c(nccc13)-c1ccccc1C2=O", "values": [{"measurement": "MIC", "setting": "Candida albicans", "value": 25, "unit": "µg/mL"}, {"measurement": "MIC", "setting": "Cryptococcus neoformans", "value": 6.25, "unit": "µg/mL"}]}
{"smiles": "Cc1ccnc2c1C(=O)c1ccccc1C2=O", "note": "[CLEISTOPHOLINE]", "values": [{"measurement": "MIC", "setting": "Aspergillus fumigatus", "value": 100, "unit": "µg/mL"}, {"measurement": "MIC", "setting": "Candida albicans", "value": 12.5, "unit": "µg/mL"}, {"measurement": "MIC", "setting": "[1]", "value": 12.5, "unit": "µg/mL"}, {"measurement": "MIC", "setting": "Cryptococcus neoformans", "value": 1.56, "unit": "µg/mL"}]}
{"smiles": "Cc1cnc2c3c(nccc13)C(=O)c1ccccc1-2", "values": [{"measurement": "MIC", "setting": "Aspergillus fumigatus", "value": 0.78, "unit": "µg/mL"}, {"measurement": "MIC", "setting": "Candida albicans", "value": 0.39, "unit": "µg/mL"}, {"measurement": "MIC", "setting": "[1]", "value": 0.39, "unit": "µg/mL"}, {"measurement": "MIC", "setting": "Cryptococcus neoformans", "value": 0.39, "unit": "µg/mL"}]}
{"smiles": "COc1cnc2c3c(nccc13)-c1ccccc1C2=O", "values": [{"measurement": "MIC", "setting": "Candida albicans", "value": 3.12, "unit": "µg/mL"}, {"measurement": "MIC", "setting": "[1]", "value": 3.12, "unit": "µg/mL"}, {"measurement": "MIC", "setting": "Cryptococcus neoformans", "value": 1.56, "unit": "µg/mL"}]}
{"smiles": "O=C1c2ccccc2-c2nccc3c2c1nc1ccccc13", "note": "[BENZOSAMPANGINE]", "values": [{"measurement": "MIC", "setting": "Aspergillus fumigatus", "value": 0.39, "unit": "µg/mL"}, {"measurement": "MIC", "setting": "Candida albicans", "value": 0.39, "unit": "µg/mL"}, {"measurement": "MIC", "setting": "[1]", "value": 0.39, "unit": "µg/mL"}, {"measurement": "MIC", "setting": "Cryptococcus neoformans", "value": 1.56, "unit": "µg/mL"}]}
{"smiles": "O=C1c2ccccc2-c2nccc3c(Cl)cnc1c23", "values": [{"measurement": "MIC", "setting": "Candida albicans", "value": 0.39, "unit": "µg/mL"}, {"measurement": "MIC", "setting": "[1]", "value": 3.12, "unit": "µg/mL"}, {"measurement": "MIC", "setting": "Cryptococcus neoformans", "value": 0.1, "unit": "µg/mL"}]}
{"smiles": "CCOc1nc2c3c(nccc3c1Br)-c1ccccc1C2=O", "values": [{"measurement": "MIC", "setting": "[1]", "value": 25, "unit": "µg/mL"}, {"measurement": "MIC", "setting": "Cryptococcus neoformans", "value": 25, "unit": "µg/mL"}]}
{"smiles": "Cc1c2c(nc3ccccc13)C(=O)c1ccccc1C2=O", "values": [{"measurement": "MIC", "setting": "Candida albicans", "value": 25, "unit": "µg/mL"}, {"measurement": "MIC", "setting": "[1]", "value": 1.56, "unit": "µg/mL"}, {"measurement": "MIC", "setting": "Cryptococcus neoformans", "value": 25, "unit": "µg/mL"}]}
{"smiles": "O=C1c2ccccc2-c2nccc3c(Br)cnc1c23", "values": [{"measurement": "MIC", "setting": "Aspergillus fumigatus", "value": 50, "unit": "µg/mL"}, {"measurement": "MIC", "setting": "Candida albicans", "value": 3.12, "unit": "µg/mL"}, {"measurement": "MIC", "setting": "[1]", "value": 3.12, "unit": "µg/mL"}, {"measurement": "MIC", "setting": "Cryptococcus neoformans", "value": 0.1, "unit": "µg/mL"}]}
{"smiles": "Nc1cnc2c3c(nccc13)-c1ccccc1C2=O", "values": [{"measurement": "MIC", "setting": "Candida albicans", "value": 100, "unit": "µg/mL"}, {"measurement": "MIC", "setting": "Cryptococcus neoformans", "value": 25, "unit": "µg/mL"}]}
{"smiles": "COc1cnc2c3c(nccc13)C(=O)c1ccccc1-2", "values": [{"measurement": "MIC", "setting": "Aspergillus fumigatus", "value": 0.78, "unit": "µg/mL"}, {"measurement": "MIC", "setting": "Candida albicans", "value": 1.56, "unit": "µg/mL"}, {"measurement": "MIC", "setting": "[1]", "value": 1.56, "unit": "µg/mL"}, {"measurement": "MIC", "setting": "Cryptococcus neoformans", "value": 0.78, "unit": "µg/mL"}]}
{"smiles": "O=C1c2ccccc2-c2nccc3ccnc1c23", "note": "[SAMPANGINE]", "values": [{"measurement": "MIC", "setting": "Aspergillus fumigatus", "value": 1.56, "unit": "µg/mL"}, {"measurement": "MIC", "setting": "Candida albicans", "value": 1.56, "unit": "µg/mL"}, {"measurement": "MIC", "setting": "[1]", "value": 0.78, "unit": "µg/mL"}, {"measurement": "MIC", "setting": "Cryptococcus neoformans", "value": 0.78, "unit": "µg/mL"}]}
